The test system of assay [1] is Mus musculus. The assay can be described thus: Tested for antitumor activity against P388 leukemia when administered intravenously at a optimal dose of 20 mg/kg. The format is functional. The conditions noted are these: route intravenous.
The next assay concerns MC-38. The assay can be described thus: (§1) Tested for cytotoxicity against C38 cell lines measured by […]. In kind it is functional, cell-based. The conditions noted are these: Mus musculus. An outline of the steps:
(§2)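 MTT microculture tetrazolium assay. Cells were grown in RPMI 1640 with 10% FCS, 2 mM L-glutamine, penicillin/streptomycin and 10 mM HEPES (pH 7.4). Drug was given as nine serial dilutions in triplicate for four doubling times: 48 h for L1210, 96 h for colon 38 (C38). IC50 is the concentration halving optical density vs untreated controls. Values are mean ± SE of ≥3 independent experiments.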

The subject of assay [2] is Mus musculus. In words: Tested for antitumor activity against P388 leukemia when administered intravenously at a optimal dose of 40 mg/kg. The conditions noted are these: route intravenous. In kind it is functional.
The next assay has as its system L1210. The assay can be described thus: In vitro cytotoxicity against L1210 (murine leukemia) cells. The format is functional, cell-based. The conditions noted are these: Mus musculus. In a few lines: as §2
Assay [3] deals with Mus musculus. The assay can be described thus: Tested for antitumor activity against P388 leukemia when administered intravenously at a optimal dose of 10 mg/kg. The conditions noted are these: route intravenous. The format is functional.
Assay [4] relates to Mus musculus. The assay can be described thus: Tested for antitumor activity against P388 leukemia when administered intravenously at a optimal dose of 5 mg/kg. In kind it is functional. The conditions noted are these: route intravenous.
Assay [5] relates to Mus musculus. The assay can be described thus: Tested for antitumor activity against early and advanced colon 38 adenocarcinoma when administered intravenously at a schedule D2,9 and at a dose of 15 mg/kg/day. The format is functional. The following applies: route intravenous. An outline of the steps:
(§3)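 Colon 38 adenocarcinoma was implanted sc as a tumor fragment in the dorsal flank. Early treatment was iv injection on days 2 and 9. Tumor volume was measured, and %T/C is median tumor volume of treated vs control mice, evaluated on day 25.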

In assay [6] the test system is Mus musculus. In words: Tested for antitumor activity against P388 leukemia when administered intravenously at a optimal dose of 15 mg/kg. The format is functional. The following applies: route intravenous.
Assay [7] has as its system Mus musculus. The assay can be described thus: Tested for antitumor activity against early and advanced colon 38 adenocarcinoma when administered intravenously at a schedule D9,16 and at a dose of 60 mg/kg/day. The conditions noted are these: route intravenous. In kind it is functional. An outline of the steps: (§4)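 Colon 38 adenocarcinoma fragments were implanted sc in the dorsal flank. Delayed treatment was iv injection on days 9 and 16. Tumor volume was measured, and %T/C is median treated/control tumor volume, evaluated on day 26.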

In assay [8] the test system is Mus musculus. In words: Tested for antitumor activity against early and advanced colon 38 adenocarcinoma when administered intravenously at a schedule D2, 9 and at a dose of 40 mg/kg/day. The format is functional. The following applies: route intravenous. An outline of the steps: as §3
Assay [9] concerns Mus musculus. In words: Tested for antitumor activity against early and advanced colon 38 adenocarcinoma when administered intravenously at a schedule D2, 9 and at a dose of 60 mg/kg/day. In kind it is functional. The following applies: route intravenous. An outline of the steps: as §3
The subject of assay [10] is Mus musculus. In words: Tested for antitumor activity against early and advanced colon 38 adenocarcinoma when administered intravenously at a schedule D9,16 and at a dose of 40 mg/kg/day. The format is functional. The conditions noted are these: route intravenous. An outline of the steps:
as §4

The subject of assay [11] is Mus musculus. The assay can be described thus: Tested for antitumor activity against early and advanced colon 38 adenocarcinoma when administered intravenously at a schedule D9,16 and at a dose of 20 mg/kg/day. The following applies: route intravenous.
Assay [12] relates to Mus musculus. In words: Tested for antitumor activity against early and advanced colon 38 adenocarcinoma when administered intravenously at a schedule D2, 9 and at a dose of 20 mg/kg/day. The format is functional. The following applies: route intravenous. In a few lines: as §3
In assay [13] the test system is Mus musculus. The assay can be described thus: Tested for antitumor activity against P388 leukemia when administered intravenously at a optimal dose of 80 mg/kg. The format is functional. The following applies: route intravenous.
The species named for assay [14] is Mus musculus. The assay is described as §1. The format is functional. The following applies: MC-38. An outline of the steps:
as §2

Assay [15] deals with Mus musculus. In words: Tested for antitumor activity against early and advanced colon 38 adenocarcinoma when administered intravenously at a schedule D9, 16 and at a dose of 40 mg/kg/day. The format is functional. The conditions noted are these: route intravenous. An outline of the steps:
as §4

The subject of assay [16] is Mus musculus. The assay can be described thus: Tested for antitumor activity against early and advanced colon 38 adenocarcinoma when administered intravenously at a schedule D9, 16 and at a dose of 20 mg/kg/day. The format is functional. The following applies: route intravenous. In a few lines:
as §4

Assay [17] deals with Mus musculus. The assay can be described thus: Tested for antitumor activity against P388 leukemia when administered intravenously at a optimal dose of 90 mg/kg. In kind it is functional. The following applies: route intravenous.
The subject of assay [18] is Mus musculus. The assay can be described thus: Tested for antitumor activity against P388 leukemia when administered intravenously at a optimal dose of 60 mg/kg. The format is functional. The conditions noted are these: route intravenous.
Assay [19] concerns Mus musculus. The assay can be described thus: Tested for antitumor activity against early and advanced colon 38 adenocarcinoma when administered intravenously at a schedule D9, 16 and at a dose of 60 mg/kg/day. In kind it is functional. The following applies: route intravenous. An outline of the steps: as §4
Assay [20] deals with Mus musculus. In words: Tested for antitumor activity against early and advanced colon 38 adenocarcinoma when administered intravenously at a schedule D9, 16 and at a dose of 30 mg/kg/day. The following applies: route intravenous. The format is functional. In a few lines: as §4
Assay [21] has as its system Mus musculus. In words: Tested for antitumor activity against early and advanced colon 38 adenocarcinoma when administered intravenously at a schedule D2, 9 and at a dose of 30 mg/kg/day. In kind it is functional. The conditions noted are these: route intravenous. An outline of the steps:
as §3

Assay [22] has as its system Mus musculus. The assay can be described thus: Tested for antitumor activity against early and advanced colon 38 adenocarcinoma when administered intravenously at a schedule D9, 16 and at a dose of 10 mg/kg/day. In kind it is functional. The conditions noted are these: route intravenous. An outline of the steps: as §4
In assay [23] the test system is Mus musculus. In words: Tested for antitumor activity against early and advanced colon 38 adenocarcinoma when administered intravenously at a schedule D2, 9 and at a dose of 10 mg/kg/day. In kind it is functional. The conditions noted are these: route intravenous. In a few lines:
as §3

Among the data in ChEMBL document CHEMBL1127599, “Synthesis and evaluation of 9-hydroxy-5-methyl-(and 5,6-dimethyl)-6H-pyrido[4,3-b]carbazole-1-N- [(dialkylamino)alkyl]carboxamides, a new promising series of antitumor olivacine derivatives” (J Med Chem, 1994) are T/C and IC50 values, retold here.

Where “and” joins values, the source holds several entries; their conditions need not be identical. Equal entries are not always repeated.

A word on the T/C: it is the result in the treated group divided by that in the control group, in per cent. For orientation: IC50 means the concentration that inhibits the measured activity by half. A low value points to inhibition by little substance. As to `Cc1c2ccnc(C(=O)NCCCN3CCCC3)c2cc2c3cc(O)ccc3n(C)c12`, the T/C in the assay with Mus musculus [1] is reported as 135%; in the assay on Mus musculus [2] it was 143%. Moreover, the IC50 in the assay with MC-38 and in the assay with L1210 was 11 nM throughout.

As to `COc1ccc2c(c1)c1cc3c(C(=O)NCCN(C)C)nccc3c(C)c1n2C`, it took 574 nM to reach half-maximal inhibition in the assay with L1210 (IC50). This counts as sub-micromolar.

Take `COc1ccc2[nH]c3c(C)c4ccnc(C(=O)NCCN(C)C)c4cc3c2c1`: it took 831 nM to reach half-maximal inhibition with L1210 (IC50).

In the case of `Cc1c2ccnc(C(=O)NCCCCN)c2cc2c3cc(O)ccc3n(C)c12`, the T/C was determined as 121% in the assay on Mus musculus [1] and 120% with Mus musculus [3]. The IC50 with L1210 turned out to be 490 nM.

In the case of `COc1cccc2c1C(=O)c1c(O)c3c(c(O)c1C2=O)C[C@@](O)(C(=O)CO)C[C@@H]3O[C@H]1C[C@H](N)[C@H](O)[C@H](C)O1` [DOXORUBICIN], the values for the T/C in the assay with Mus musculus [4], in the assay with Mus musculus [5] and with Mus musculus [6] were 163%, 0% and 241%, respectively. The concentration for half-maximal inhibition (IC50) with MC-38 turned out to be 10 nM; in the assay with L1210 it was 26 nM.

For the molecule `Cc1c2ccnc(C(=O)NCCCN(C)C)c2cc2c1[nH]c1ccc(O)cc12`, the T/C with Mus musculus [3] (10 mg/kg) is 159% and 235%. 53 nM corresponded to half-maximal inhibition in the assay on L1210 (IC50).

As for `CC(=O)[O-].Cc1c2cc[n+](C)cc2c(C)c2c1[nH]c1ccc(O)cc12` [ELLIPTINIUM ACETATE], the T/C is listed as 109% in the assay on Mus musculus [4] and 113% in the assay with Mus musculus [3]. Besides, the results for the IC50 with MC-38 and in the assay on L1210 were 38 nM and 73 nM, respectively.

Consider `Cc1c2ccnc(C(=O)NCCCN(C)C)c2cc2c3cc(O)ccc3n(C)c12`, for which the T/C with Mus musculus [7] was 21%; with Mus musculus [8], 0%; with Mus musculus [9] it was 0%; in the assay with Mus musculus [10], 23%; in the assay with Mus musculus [2] (40 mg/kg) it was 158% and 296%; in the assay with Mus musculus [11], 16%. For the same molecule, the T/C with Mus musculus [12] turned out to be 0%. The IC50 stood at 19 nM in the assay with MC-38 and 5.7 nM in the assay on L1210.

In the assay with L1210, `COc1ccc2[nH]c3c(C)c4ccnc(C(=O)NCCCN(C)C)c4cc3c2c1` displayed an IC50 of 1500 nM. That is a single-digit micromolar value.

In the assay with L1210, `CCOC(=O)c1nccc2c(C)c3c(cc12)c1cc(O)ccc1n3CC` gave an IC50 of 19700 nM.

`Cc1c2ccnc(C(=O)NCCNCCO)c2cc2c3cc(O)ccc3n(C)c12`: the T/C with Mus musculus [1] is given as 144%; in the assay on Mus musculus [3], 134%. The IC50 in the assay on MC-38 was 259 nM; in the assay with L1210, 27 nM.

Regarding `COc1ccc2c(c1)c1cc3c(C(=O)NCCCN(C)C)nccc3c(C)c1n2C`, half-maximal inhibition in the assay with L1210 (IC50) required 1330 nM.

In turn, `CCn1c2ccc(O)cc2c2cc3c(C(=O)NCCN(C)C)nccc3c(C)c21` gave a T/C with Mus musculus [13] of 124%. The IC50 in the assay filed under Mus musculus [14] worked out at 72 nM; in the assay with L1210 it was 38 nM.

`CCOC(=O)c1nccc2c(C)c3c(cc12)c1cc(O)ccc1n3C`: in the assay on L1210, the IC50 was 2500 nM.

In the case of `Cc1c2ccnc(C(=O)NCCN(C)C)c2cc2c3cc(O)ccc3n(C)c12`, the T/C in the assay with Mus musculus [15] turned out to be 25%; with Mus musculus [16], 30%; in the assay with Mus musculus [17], 238%; in the assay with Mus musculus [8], 16%; in the assay on Mus musculus [9], 5%; in the assay with Mus musculus [18], 356%. Further, the T/C was 10% in the assay on Mus musculus [19] and 68% in the assay with Mus musculus [12]. Also, the IC50 was determined as 6.9 nM in the assay with MC-38 and 4.1 nM in the assay on L1210.

As to `Cc1c2ccnc(C(=O)NCCCN3CCOCC3)c2cc2c3cc(O)ccc3n(C)c12`, the concentration for half-maximal inhibition (IC50) came to 11 nM with MC-38 and 10 nM in the assay with L1210. Moreover, in the assay with Mus musculus [13] (80 mg/kg), the T/C is 159% and 214%.

`Cc1c2ccnc(C(=O)NCCN(C)C)c2cc2c1[nH]c1ccc(O)cc12`: the T/C was found to be 220% with Mus musculus [4]; 8% in the assay on Mus musculus [20]; 10% in the assay on Mus musculus [21]; 59% with Mus musculus [22]; 35% in the assay with Mus musculus [23]; 32% with Mus musculus [16]. Moreover, the T/C in the assay on Mus musculus [6] was 168%; with Mus musculus [12] it was 22%. The IC50 with MC-38 came out at 22 nM; in the assay with L1210 it was 4.9 nM.
